Most compounds without a hit are left out; they make up all but 1.9% or so of the library.
T cell modulator: T cell immune modulation candidate; actives 0.068% (n = 330,000); response (vesicle binding), % at 7 µM; 2C CD8+ T cell-vesicle binding, flow cytometry; hits give low values;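 active = response, share of CD8 T cells binding vesicles, and their 90th percentile fluorescence all below set limits, cut at about 80% in these data, passing the limit was not always enough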;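 also: values below 100% mean blocked vesicle binding to the CD8+ T cells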
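material = purified 2C TCR transgenic mouse naive CD8+ T cells | controls = Unloaded micro-vesicles (low), QL9 vesicles with 0.7% DMSO (high) | detection = cytometric PE anti-B7-1 and Alexa647 anti-CD8 signals after 1% paraformaldehyde fixation | incubation = binding step 1.5 h, 37 °C, antibody labelling 20 min, ice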
IMP-1 inh: inhibitors of Pseudomonas aeruginosa IMP-1 metallo-beta-lactamase. purified IMP-1, nitrocefin hydrolysis, epi-absorbance fluorescence. inhibition, % at 5.6 µM. actives 0.45% (n = 290,000);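 active = inhibition above the mean plus 3 SD of all compounds in the same screening run, cut at about 4.5% in these data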
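System: purified recombinant IMP-1 beta-lactamase. Medium: Zinc- and detergent-supplemented HEPES buffer, pH 7.1. Compound: one 5.6 µM dose […]. Schedule: 15 min preincubation plus 25 min reaction at 25 °C. Technique: Epi-absorbance fluorescence, 480 nm excitation, 530 nm emission.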
Fh CTSL1 inh: counter-screen for PFM18AAP inhibitors: inhibitors of F. hepatica cathepsin L1 | recombinant F. hepatica cathepsin L1, Z-Leu-Arg-MCA fluorescence | inhibition, % at 5.96 µM | actives 0.49% (n = 300,000) | AID 1906;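 active = inhibition above the mean of all tested compounds plus 3 SD, set per screening campaign, cut at about 17% in these data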
p-CIP stab down: compounds decreasing mouse p/CIP protein stability; decrease of EGFP signal, % at 10 µM; F442A p/CIP-EGFP cells, EGFP fluorescence, 16 h; actives 0.01% (n = 290,000);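 active = EGFP signal decrease of at least 30% at 10 µM or well 3 SD below plate mean, unless failing retest; inactive = the rest, including hits failing retest or dose response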
VIM-2 inh: inhibitors of Pseudomonas aeruginosa VIM-2 metallo-beta-lactamase; purified VIM-2, nitrocefin hydrolysis, epi-absorbance fluorescence; inhibition, % at 5.6 µM; actives 0.89% (n = 290,000);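 active = inhibition above the mean of all tested compounds plus 3 SD, cutoff set per screening run, cut at about 7.5% in these data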;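 also: red hydrolysis product quenches plate fluorescence so inhibitors raise well fluorescence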
UBC9 SUMO inh: blocks human SUMOylation mediated by UBC9; P63279; HTRF SUMOylation assay, SAE1/SAE2 + UBC9, in vitro; inhibition, % at 35 µM; actives 0.36% (n = 290,000); in the data active = inhibition above about 50%, passing the limit was not always enough
Numbers stand for hits; n = inactive; u = inconclusive; x = not tested or not shown.

SMILES	T cell modulator	IMP-1 inh	Fh CTSL1 inh	p-CIP stab down	VIM-2 inh	UBC9 SUMO inh
COc1ccccc1C(=O)NC(=S)/C=C1/N(C)c2ccccc2C1(C)C	n	n	18.6	n	n	n
COc1cccc(CNC(=O)CCS(=O)(=O)c2ccc3c(c2)CC(C)N3C(=O)C2CC2)c1 (stereo not given)	n	n	n	n	n	n
O=c1oc2ccccc2c2c1ncn2CCN1CCOCC1	n	n	n	n	n	n
O=C1c2cccnc2C(=O)N1Cc1ccc(S(=O)(=O)N2CCN(c3ccc(Cl)cc3)CC2)cc1	n	n	n	n	8.5	n
CC(CO)(CO)NCc1ccc(-c2ccccc2)cc1	n	n	n	n	n	n
COc1cc(C(=O)COC(=O)CNC(=O)C2CCCCC2)cc(OC)c1OC	n	n	35.8	n	n	n
CCN(CC)C(=O)CN(C#N)c1nc(NC(C)C)nc(NC(C)C)n1	n	n	n	n	n	n
Cc1ccc(S(=O)(=O)N2[C@@H](c3ccc(Br)cc3)C(C(=O)O)=C[C@H]2C(C)(C)C)cc1	n	x	x	x	x	x
O=C(NCCc1ccc(Cl)cc1)C1CCCN(S(=O)(=O)c2cnc[nH]2)C1 (stereo not given)	n	n	n	n	n	n
COc1ccc(C2=NN(C(N)=S)C(c3ccccc3)C2)cc1 (stereo not given)	n	n	55	n	n	n
CCOc1ccccc1C(=O)N/N=C/c1coc2ccc(C)cc2c1=O	n	10	x	n	n	n
NCCCNC(=O)c1ccc(/C=N/O)nc1	n	n	n	n	n	n
COc1cccc2c1cc1c(=O)n(CC(=O)NCCCN3CCN(C)CC3)nc(C)n12	n	n	n	n	10	n
CCc1c(C)c2cc(Cl)c(O)c(CN(CC)CC)c2oc1=O	n	8.8	n	n	n	n
Cc1cc(NC(=O)CN2CCN(Cc3ccccc3)CC2)nc2c1c(=O)oc1ccccc12	n	n	n	n	8.3	n
O=Nc1c2ccc[nH]c-2c2ccc([N+](=O)[O-])cc12	n	n	n	n	n	n
S=C(Nc1ccc(Nc2ccccc2)cc1)Nc1ccccn1	n	n	n	n	n	n
O=C(O)c1ccc(NC2=C/C(=N/S(=O)(=O)c3ccccc3)c3ccccc3C2=O)cc1	x	n	x	n	n	u
COCCCNC(=S)NNC(=O)c1csc(C)n1	n	8.7	n	n	n	n
O=C(Nc1nc(=O)c2ccccc2s1)c1ccccc1	n	n	n	n	11.0	n
CC1CC(C)CN(CCCNC(=O)c2c(O)nc3ccccn3c2=O)C1 (stereo not given)	n	x	n	x	x	x
Cn1nc(-c2ccc(Cl)cc2)nc2c(=O)n(C)c(=O)nc1-2	n	n	113	n	n	n
Cc1ncsc1CCSc1nc2ccccc2c(=O)n1C	n	n	n	n	20.8	n
COCCNC(=O)CN1C(=O)COc2ccc(Cl)cc21	n	n	17.6	n	n	n
FC(F)(F)c1cc(Cl)c2nnc(-c3ccccn3)n2c1	n	n	n	n	8.1	n
SMILES	T cell modulator	IMP-1 inh	Fh CTSL1 inh	p-CIP stab down	VIM-2 inh	UBC9 SUMO inh
COc1cc(N)ccc1NC(=O)c1cc2ccccc2o1	n	7.5	n	n	n	n
C=CCSc1nc2ccccc2n2cnnc12	n	n	n	n	10	n
O=C(CN1CCOCC1)Nc1nc(-c2ccccc2Cl)cs1	n	n	n	n	n	n
Cc1ccccc1-c1nc2cc(N)ccc2o1	n	n	n	n	n	65
CC(=O)Nc1ccc(NC(=O)N2CCCCC2)cc1	n	n	20.1	n	n	n
CCOc1ccc(NC(=S)Nc2cccc3cnccc23)cc1	n	n	n	n	n	89.3
Cc1sc2ncnc(SCC(=O)Nc3nc(-c4ccc(F)c(F)c4)cs3)c2c1C	n	n	n	n	n	n
Cc1cc(OCC(=O)OCC(=O)N(C)c2c(N)n(Cc3ccccc3)c(=O)[nH]c2=O)ccc1Cl	n	x	n	x	x	x
CCCSCCCNC(=O)Cn1nc(CC)n2c(cc3c(OC)cccc32)c1=O	n	9.1	n	n	n	n
N#C/C(=C\c1ccc(OCc2ccc(Br)cc2)cc1)C(=O)Nc1cccc(C(=O)O)c1	n	6.3	n	n	n	n
COc1ccc(-n2ccnc(SCC(=O)NC3CCCC3)c2=O)cc1	n	4.6	n	n	n	n
CCN(CC)CCOC(=O)c1ccc(NC(=S)NC(=O)/C=C/c2ccco2)cc1	n	x	n	x	x	x
COc1cccc2c1cc1c(=O)n(CC(=O)NC3CCCCC3)nc(C)n12	n	n	n	n	n	n
O=C(Nc1scc(-c2ccccc2)c1C(=O)O)c1ccco1	n	4.8	n	n	n	n
O=S(=O)(NCCc1cccs1)c1ccc(Br)cc1	n	5.5	n	n	n	n
Cc1ccc(Cl)c(OCC(=O)NCC(c2cccs2)N2CCOCC2)c1 (stereo not given)	n	x	n	x	x	x
O=C(CSc1ccc(Cl)cc1)c1ccco1	n	n	n	n	n	n
COc1ccc(CSc2nnc3[nH]c(=O)cc(N)n23)cc1	n	n	n	n	n	n
C=CCC1(CC=C)CCCN1C(=O)C1CCC(=O)N(CCc2ccccc2)C1 (stereo not given)	66	n	n	n	n	n
CCCCCc1nnc(NC(=O)CN2C(=O)C3CCCCC3C2=O)s1 (stereo not given)	n	n	n	n	n	n
CCOc1cc(CNc2ncc(-c3ccc(OC)cc3)n2C)ccc1O	n	4.8	n	n	n	n
CC(NC(=O)COC(=O)c1ccc([N+](=O)[O-])s1)c1ccccc1 (stereo not given)	n	n	33.0	n	n	n
Cc1ccc(C(=O)NNC(=O)Cc2nc3nc(C)cc(C)n3n2)cc1	n	n	n	n	n	x
CCc1ccc(S(=O)(=O)/N=C2\C=C(Nc3ccc(O)cc3)C(=O)c3ccccc32)cc1	n	n	63	n	n	n
O=C(O)c1cc(-n2nnnc2SCc2ccccc2F)ccc1Cl	n	n	n	n	10.4	n
SMILES	T cell modulator	IMP-1 inh	Fh CTSL1 inh	p-CIP stab down	VIM-2 inh	UBC9 SUMO inh
COc1ccccc1C(=O)NC(CCSC)C(=O)NCC(c1ccco1)N(C)C (stereo not given)	n	n	27.4	n	n	n
CC(C)CCNC(=O)COc1ccc2c3c(c(=O)oc2c1)CCC3	n	n	n	n	n	n
C[C@@H]1CN(c2c(F)c(F)c3c(=O)c(C(=O)O)cn(C4CC4)c3c2F)C[C@H](C)N1	x	n	x	n	n	n
CCc1nn(CC(=O)NCCN2CCOCC2)c(=O)c2cc3c(OC)cccc3n12	n	n	n	n	8.8	n
COc1ccc(OC)c(NC(=O)COC(=O)CC2CCCCC2)c1	n	x	x	x	x	x
Cc1cc(/C=C(\C#N)C(=O)Nc2ccc(F)cc2)c(C)n1-c1ccc(N2CCOCC2)c([N+](=O)[O-])c1	n	5.0	n	n	n	n
Cc1nc(N2CCN(C)CC2)c2cc(-c3ccccc3)sc2n1	n	n	n	n	n	n
COc1ccc2[nH]c3c(=O)n(CCCC(=O)NC4CCC(C)CC4)c(=S)[nH]c3c2c1 (stereo not given)	n	n	n	n	n	x
CCn1c(SCC(=O)NCC2CCCO2)nnc1-c1c[nH]c2ccccc12 (stereo not given)	0.0	n	n	n	n	n
COC(=O)c1ccc(-c2ccco2)n1Cc1cccc(C)c1	n	n	n	n	n	n

Screening data as filed in PubChem.
